Data published in ChEMBL document CHEMBL2062426 (J Med Chem, 2012).

Legend:
[1] = Octanol-water partition coefficient, log D of the compound after 1 min by gamma-counting at pH 7.4; type: physicochemical
Procedure, shortened: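 About 20 kBq of tracer was shaken for 1 min at room temperature in 0.5 mL PBS pH 7.4 with 0.5 mL 1-octanol, then centrifuged (3000 rpm, 2 min). Triplicate 100 μL samples of each phase were γ-counted. log D7.4 is log(cpm octanol/cpm PBS), from two independent experiments in triplicate, given as mean ± SD.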

Serum [2] = test: Metabolic stability in human serum at 5 MBq up to 120 mins by radio-HPLC analysis; type: ADME, cell-free; settings: 2 h
Procedure, shortened: (§1)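 The PBS-formulated 18F tracer (20 μL, 5 MBq) was added to 200 μL human serum and incubated at 37 °C. Samples of 20 μL were taken at 10, 20, 30, 60, 90 and 120 min, quenched in methanol/CH2Cl2 1:1 and centrifuged 2 min. The organic layer was analysed by radio-HPLC (C18; 30% CH3CN/0.1% TFA for 15 min, then gradient).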

Serum [3] = test: Drug metabolism in human serum at 5 MBq up to 120 mins by radio-HPLC analysis; type: ADME, cell-free; settings: 2 h; procedure, shortened: as §1
Serum [4] = test: Drug metabolism in mouse serum at 5 MBq up to 120 mins by radio-HPLC analysis; type: ADME, cell-free; settings: 2 h
Procedure, shortened: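 Serum stability was repeated in mouse blood serum at 37 °C, with analysis by radio-HPLC.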

Kidney [5] = test: Tmax in C57/Bl6 mouse kidney at 250 kBq/g bodyweight, iv administered as bolus dose by PET scanning; type: ADME, organism-based; settings: in vivo
Procedure, shortened: (§2)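 Adult C57/Bl6 mice given the 18F tracer by intravenous injection. List-mode PET data acquired for 120 min on a high-resolution small-animal scanner and reconstructed into dynamic frames iteratively. Organ volumes of interest were drawn on co-registered CT. Uptake is counts per mL in the VOI divided by total counts in the mouse ×100 (% ID/mL).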

Kidney [6] = test: Half life in C57/Bl6 mouse kidney at 250 kBq/g bodyweight, iv administered as bolus dose by PET scanning; type: ADME, organism-based; settings: in vivo; procedure, shortened: as §2
Liver [7] = test: Tmax in C57/Bl6 mouse liver at 250 kBq/g bodyweight, iv administered as bolus dose by PET scanning; type: ADME, organism-based; settings: in vivo; procedure, shortened: as §2
Liver [8] = test: Half life in C57/Bl6 mouse liver at 250 kBq/g bodyweight, iv administered as bolus dose by PET scanning; type: ADME, organism-based; settings: in vivo; procedure, shortened: as §2
Mus musculus = test: Drug metabolism in C57/Bl6 mouse assessed as defluorination at 250 kBq/g bodyweight, iv administered as bolus dose up to 120 mins by PET scanning; type: ADME, organism-based; settings: in vivo, 2 h; procedure, shortened: as §2
Brain = test: Drug uptake in C57/Bl6 mouse brain at 250 kBq/g bodyweight, iv administered as bolus dose up to 120 mins by PET scanning; type: ADME, organism-based; settings: in vivo, 2 h; procedure, shortened: as §2
[9] = Drug uptake in C57/Bl6 mouse myocardium at 250 kBq/g bodyweight, iv administered as bolus dose up to 120 mins by PET scanning; type: ADME, organism-based; settings: in vivo, 2 h; procedure, shortened: as §2
Lung = test: Drug uptake in C57/Bl6 mouse lungs at 250 kBq/g bodyweight, iv administered as bolus dose up to 120 mins by PET scanning; type: ADME, organism-based; settings: in vivo, 2 h; procedure, shortened: as §2
Muscle tissue [10] = test: Drug uptake in C57/Bl6 mouse muscle at 250 kBq/g bodyweight, iv administered as bolus dose up to 120 mins by PET scanning; type: ADME, organism-based; settings: in vivo, 2 h; procedure, shortened: as §2
[11] = Metabolic stability in iv dosed ICR CD1 mouse muscle assessed as compound remaining after 30 mins by gamma-counting based HPLC analysis; type: ADME, organism-based, Muscle tissue; settings: read-out: Stability
Procedure, shortened: (§3)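 Three 10-month-old female ICR (CD1) mice received about 11.1 MBq tracer by tail vein and were killed 30 min pi. Plasma was taken from blood by centrifugation, and urine was collected. Muscle, kidney and liver were homogenized in 1% SDS/PBS and extracted with acetonitrile/acetic acid. Supernatants were γ-counted, %ID/g was computed against a dose aliquot, and samples were run on C18 radio-HPLC with an acetonitrile/water gradient in 0.05% TFA.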

Kidney [12] = test: Metabolic stability in iv dosed ICR CD1 mouse kidney assessed as compound remaining after 30 mins by gamma-counting based HPLC analysis; type: ADME, organism-based; settings: in vivo, 0.5 h; procedure, shortened: as §3
Liver [13] = test: Metabolic stability in iv dosed ICR CD1 mouse liver assessed as compound remaining after 30 mins by gamma-counting based HPLC analysis; type: ADME, organism-based; settings: in vivo, 0.5 h; procedure, shortened: as §3
Plasma [14] = test: Metabolic stability in iv dosed ICR CD1 mouse plasma assessed as compound remaining after 30 mins by gamma-counting based HPLC analysis; type: ADME, organism-based; settings: in vivo, 0.5 h; procedure, shortened: as §3
[15] = Metabolic stability in iv dosed ICR CD1 mouse urine assessed as compound remaining after 30 mins by gamma-counting based HPLC analysis; type: ADME, organism-based; settings: in vivo, 0.5 h; procedure, shortened: as §3
Muscle tissue [16] = test: Drug metabolism in iv dosed ICR CD1 mouse muscle assessed as radiometabolite 1 level after 30 mins by gamma-counting based HPLC analysis; type: ADME, organism-based; settings: in vivo, 0.5 h; procedure, shortened: as §3
Kidney [17] = test: Drug metabolism in iv dosed ICR CD1 mouse kidney assessed as radiometabolite 1 level after 30 mins by gamma-counting based HPLC analysis; type: ADME, organism-based; settings: in vivo, 0.5 h; procedure, shortened: as §3
Liver [18] = test: Drug metabolism in iv dosed ICR CD1 mouse liver assessed as radiometabolite 1 level after 30 mins by gamma-counting based HPLC analysis; type: ADME, organism-based; settings: in vivo, 0.5 h; procedure, shortened: as §3
Plasma [19] = test: Drug metabolism in iv dosed ICR CD1 mouse plasma assessed as radiometabolite 1 level after 30 mins by gamma-counting based HPLC analysis; type: ADME, organism-based; settings: in vivo, 0.5 h; procedure, shortened: as §3
[20] = Drug metabolism in iv dosed ICR CD1 mouse urine assessed as radiometabolite 1 level after 30 mins by gamma-counting based HPLC analysis; type: ADME, organism-based; settings: in vivo, 0.5 h; procedure, shortened: as §3
Muscle tissue [21] = test: Drug metabolism in iv dosed ICR CD1 mouse muscle assessed as radiometabolite 2 level after 30 mins by gamma-counting based HPLC analysis; type: ADME, organism-based; settings: in vivo, 0.5 h; procedure, shortened: as §3
Kidney [22] = test: Drug metabolism in iv dosed ICR CD1 mouse kidney assessed as radiometabolite 2 level after 30 mins by gamma-counting based HPLC analysis; type: ADME, organism-based; settings: in vivo, 0.5 h; procedure, shortened: as §3
Liver [23] = test: Drug metabolism in iv dosed ICR CD1 mouse liver assessed as radiometabolite 2 level after 30 mins by gamma-counting based HPLC analysis; type: ADME, organism-based; settings: in vivo, 0.5 h; procedure, shortened: as §3
Plasma [24] = test: Drug metabolism in iv dosed ICR CD1 mouse plasma assessed as radiometabolite 2 level after 30 mins by gamma-counting based HPLC analysis; type: ADME, organism-based; settings: in vivo, 0.5 h; procedure, shortened: as §3
[25] = Drug metabolism in iv dosed ICR CD1 mouse urine assessed as radiometabolite 2 level after 30 mins by gamma-counting based HPLC analysis; type: ADME, organism-based; settings: in vivo, 0.5 h; procedure, shortened: as §3
Muscle tissue [26] = test: Drug metabolism in iv dosed ICR CD1 mouse muscle assessed as radiometabolite 3 level after 30 mins by gamma-counting based HPLC analysis; type: ADME, organism-based; settings: in vivo, 0.5 h; procedure, shortened: as §3
Kidney [27] = test: Drug metabolism in iv dosed ICR CD1 mouse kidney assessed as radiometabolite 3 level after 30 mins by gamma-counting based HPLC analysis; type: ADME, organism-based; settings: in vivo, 0.5 h; procedure, shortened: as §3
Liver [28] = test: Drug metabolism in iv dosed ICR CD1 mouse liver assessed as radiometabolite 3 level after 30 mins by gamma-counting based HPLC analysis; type: ADME, organism-based; settings: in vivo, 0.5 h; procedure, shortened: as §3
Plasma [29] = test: Drug metabolism in iv dosed ICR CD1 mouse plasma assessed as radiometabolite 3 level after 30 mins by gamma-counting based HPLC analysis; type: ADME, organism-based; settings: in vivo, 0.5 h; procedure, shortened: as §3
[30] = Drug metabolism in iv dosed ICR CD1 mouse urine assessed as radiometabolite 3 level after 30 mins by gamma-counting based HPLC analysis; type: ADME, organism-based; settings: in vivo, 0.5 h; procedure, shortened: as §3
Muscle tissue [31] = test: Drug metabolism in iv dosed ICR CD1 mouse muscle assessed as radiometabolite 4 level after 30 mins by gamma-counting based HPLC analysis; type: ADME, organism-based; settings: in vivo, 0.5 h; procedure, shortened: as §3
Kidney [32] = test: Drug metabolism in iv dosed ICR CD1 mouse kidney assessed as radiometabolite 4 level after 30 mins by gamma-counting based HPLC analysis; type: ADME, organism-based; settings: in vivo, 0.5 h; procedure, shortened: as §3
Liver [33] = test: Drug metabolism in iv dosed ICR CD1 mouse liver assessed as radiometabolite 4 level after 30 mins by gamma-counting based HPLC analysis; type: ADME, organism-based; settings: in vivo, 0.5 h; procedure, shortened: as §3
Plasma [34] = test: Drug metabolism in iv dosed ICR CD1 mouse plasma assessed as radiometabolite 4 level after 30 mins by gamma-counting based HPLC analysis; type: ADME, organism-based; settings: in vivo, 0.5 h; procedure, shortened: as §3
[35] = Drug metabolism in iv dosed ICR CD1 mouse urine assessed as radiometabolite 4 level after 30 mins by gamma-counting based HPLC analysis; type: ADME, organism-based; settings: in vivo, 0.5 h; procedure, shortened: as §3

COc1ccc(S(=O)(=O)N(Cc2cn(CC[18F])nn2)[C@@H](C(=O)NO)C(C)C)cc1
logD at 1 min [1]: 0.6 | Stability (Serum [2]): Stable | Drug metabolism (Serum [3]): Not Active | Drug metabolism (Serum [4]): Not Active | Tmax (Kidney [5]): 0.5 min | t1/2 (Kidney [6]): 13 min | Tmax (Liver [7]): 4 min | t1/2 (Liver [8]): 18 min | Drug metabolism (Mus musculus): Not Active | Drug uptake (Brain): Not Active | Drug uptake [9]: Not Active | Drug uptake (Lung): Not Active | Drug uptake (Muscle tissue [10]): Not Active | tissue uptake at 0.5 h [11]: 0.21 %ID/g | Stability (Kidney [12]): 4.6 % ID/g | Stability (Liver [13]): 0.78 % ID/g | Stability (Plasma [14]): 0.29 % ID/g | Stability [15]: 27.86 % ID/g | Drug metabolism (Muscle tissue [16]): 0 % ID/g | Drug metabolism (Kidney [17]): 0.26 % ID/g | Drug metabolism (Liver [18]): 0.12 % ID/g | Drug metabolism (Plasma [19]): 0.17 % ID/g | Drug metabolism [20]: 2.32 % ID/g | Drug metabolism (Muscle tissue [21]): 0 % ID/g | Drug metabolism (Kidney [22]): 0 % ID/g | Drug metabolism (Liver [23]): 0 % ID/g | Drug metabolism (Plasma [24]): 0 % ID/g | Drug metabolism [25]: 0.33 % ID/g | Drug metabolism (Muscle tissue [26]): 0 % ID/g | Drug metabolism (Kidney [27]): 0.21 % ID/g | Drug metabolism (Liver [28]): 1.32 % ID/g | Drug metabolism (Plasma [29]): 0 % ID/g | Drug metabolism [30]: 2.32 % ID/g | Drug metabolism (Muscle tissue [31]): 0 % ID/g | Drug metabolism (Kidney [32]): 0.1 % ID/g | Drug metabolism (Liver [33]): 0.78 % ID/g | Drug metabolism (Plasma [34]): 0 % ID/g | Drug metabolism [35]: 0.33 % ID/g
